Series [1] addresses T1, Soluble guanylate cyclase alpha1/beta1 complex (Homo sapiens) (UniProt Q02153+Q02108). The series can be described thus: Binding affinity to sGC subunit alpha-1/beta-1 catalytic domain (unknown origin) assessed as occupancy relative to control. In kind it is protein-complex assay. An outline of the steps:
(§1)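 Compounds at 100 μM in DMSO-containing running buffer, 25 °C. Injection and dissociation 30 s each, triplicate. Responses double-referenced, DMSO-corrected, control subtracted; occupancy is the fraction of immobilised sites bound, assuming 1:1 stoichiometry.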

For series [2], the target named is T1, Soluble guanylate cyclase alpha1/beta1 complex (Homo sapiens). Nature of the series: Activation of human recombinant sGC subunit alpha-1/beta-1 using GTP as substrate assessed as cGMP production measured per ng of protein at 100 uM treated prior to DEA/NO addition measured after 2 mins by radioimmunoassay in presence of Mg2+. Format: protein-complex assay.

Series [3] has the same target. The series can be described thus: Binding affinity to sGC subunit alpha-1/beta-1 catalytic domain (unknown origin) at 100 uM after 30 seconds by SPR analysis. Format: protein-complex assay. The procedure, abridged: as §1
Background: SPR reads the build-up and loss of mass on a sensor chip optically.

For series [4] the target is unchanged. Nature of the series: Binding affinity to full-length human recombinant sGC subunit alpha-1/beta-1 at 100 uM after 30 seconds by SPR analysis. Format: protein-complex assay. An outline of the steps:
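Compounds at 100 μM in running buffer (10 mM HEPES pH 7.4, 150 mM NaCl, 3 mM EDTA, 0.05% P20, 1 mM DTT, 10 mM MgCl2, 5% DMSO), 25 °C. Injection and dissociation 30 s each, triplicate.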

Series [5] can be described thus: Solubility of the compound in assay buffer in presence of 5% DMSO. In kind it is physicochemical.

Calls of active or inactive are those of the source. No cut-off for these calls is given here.

As for `NCc1noc(-c2c3ccccc3nn2Cc2cccc(Cl)c2)n1`, the Occ in series [1] stood at 94%. Further, the Activity in series [2] was found to be 2.08 pmol.

`COc1ccc(Cn2nc(-c3nc(CN)no3)c3ccccc32)cc1`: the outcome in series [3] and in series [4] was inactive. Moreover, in series [1], the Occ came to 21%. Moreover, the Activity in series [2] is 2.33 pmol.

As to `CC(C)(C)OC(=O)NCc1noc(-c2nn(Cc3ccc4c(c3)OCO4)c3ccccc23)n1`, the result in series [4] was Active. The Occ in series [1] was determined as 40%. Moreover, in series [2], the Activity amounted to 15.6 pmol.

As to `CC(=O)Nc1ccc(Cn2nc(-c3nc(CNC(=O)OC(C)(C)C)no3)c3ccccc32)cc1`, the Occ in series [1] worked out at 62%. The Activity in series [2] turned out to be 2.23 pmol.

As for `CC(=O)n1nc(-c2nc(CN)no2)c2ccccc21`, the Occ in series [1] was 20%. For the same molecule, the Activity in series [2] turned out to be 4.05 pmol.

With `Cc1ccccc1Cn1nc(-c2nc(CN)no2)c2ccccc21`, the outcome in series [4] was Active. Moreover, in series [1], the Occ came out at 101%. In addition, in series [2], the Activity was determined as 3.22 pmol.

Consider `O=C(O)CCCCN(CCc1ccccc1OCc1ccc(CCc2ccccc2)cc1)Cc1ccc(C(=O)O)cc1`, for which the result in series [3] was inactive. Besides, in series [4], the result was Active.

As for `NCc1noc(-c2c3ccccc3nn2Cc2ccc3c(c2)OCO3)n1`, the Occ in series [1] worked out at 96%. The Activity in series [2] is 9.11 pmol.

In the case of `NCc1noc(-c2c3ccccc3nn2CCn2ccnc2)n1`, the Occ in series [1] stood at 28%. For the same molecule, the Activity in series [2] was 2.72 pmol.

On to `Nc1nc(-c2nn(Cc3ccccc3F)c3ncccc23)ncc1C1CC1`, for which, in series [5], the solubility result is listed as “Insoluble”.

On to `Cc1ccc(Cn2nc(-c3nc(CN)no3)c3ccccc32)cc1`, for which the result in series [4] was Active. Further, the Occ in series [1] is 90%. Moreover, the Activity in series [2] worked out at 14.3 pmol.

For the molecule `Cc1oncc1Cn1nc(-c2nc(CN)no2)c2ccccc21`, the outcome in series [4] was Active. For the same molecule, in series [1], the Occ came out at 34%. For the same molecule, the Activity in series [2] was 9.09 pmol.

Values taken from ChEMBL document CHEMBL3112547, “Surface plasmon resonance using the catalytic domain of soluble guanylate cyclase allows the detection of enzyme activators” (Bioorg Med Chem Lett, 2014).
